Sampled rows, rich in hits. Any-hit rate of the full collection: about 2.1%.
IEC-6 tox-1 = cytotoxicity in IEC-6 intestinal epithelial cells, primary screen, cytotoxicity control for KLF5 inhibitor project, cell-based, luminescence | IEC-6 cytotoxicity, luminescence viability | inhibition, % at 5 µM | 0.78% of 290,000 active;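 also: 0% = plate median of test compound wells and 100% = cytotoxic reference compound wells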
Ba/F3 V617F tox = reduced viability of JAK2V617F-dependent Ba/F3 cells, primary screen, JAK2V617F inhibitor project, cell-based, Ba/F3 EpoR-JAK2V617F, luminescence. 1.1% of 220,000 active. inhibition, % at 5.6 µM. AID 1446, 2008. ATP luminescence;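 active = inhibition above the campaign mean plus 3 SD over all tested compounds, cut at about 24% in these data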;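 also: cytokine-independent growth of Ba/F3 cells driven by EpoR plus mutant JAK2; 0% = DMSO-treated cells and 100% = JAK inhibitor I control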
KLF5 inh = KLF5 expression inhibitors, primary screen, DLD-1 cells, luminescence; DLD-1 KLF5 promoter-luciferase reporter; AID 1700, 2009; 0.23% of 290,000 active; inhibition, % at 5 µM;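 active = inhibition above a per-plate limit of that plate's mean compound inhibition plus 3 SD, cut at about 60% in these data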;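 also: 0% = DMSO wells and 100% = LY294002 at 200 µM; higher means less KLF5 promoter-driven luciferase light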
MT stabilizer = microtubule stabilizers in HeLa cells, primary screen, imaging, high-content imaging. % tubulin-high responders, % at 10 µM. AID 2205, 2009. 0.83% of 200,000 active. HeLa tubulin immunostaining HCS, 24 h; share of cells brighter than vehicle mean+2SD;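 active = plate Z-score above 3 for both tubulin-high and condensed-nucleus cell shares, with cell loss under 80%, at 10 µM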;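 also: anti alpha tubulin signal scored within the nucleus-defined area of each cell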
BaF3 tox = parental Ba/F3 cell viability inhibition, counter-screen for JAK2V617F inhibitor project, murine pro-B, CellTiter-Glo luminescence; CellTiter-Glo ATP luminescence; inhibition, % at 5.6 µM; AID 1486, 2009; 1.1% of 220,000 active;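 active = inhibition above a per-campaign cutoff, the mean inhibition of all tested compounds plus 3 SD, cut at about 27% in these data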;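 also: 0% = DMSO wells and 100% = JAK Inhibitor I control wells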
bCat nuc transl = modulators of beta-catenin nuclear translocation, primary screen, imaging, HeLa cells, immunofluorescence, high-content; nuclear translocation activity, % at 5 µM; 0.3% of 190,000 active;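 active = nuclear translocation activity above 50% at 5 µM, with a well cell count of 50 or more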;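 also: per-cell ratio of nuclear to cytoplasmic median beta-catenin stain intensity; plate controls were DMSO negative control for no effect and GSK-3 inhibitor IX positive control for full effect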
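assay system = human HeLa cells, endogenous beta-catenin | times = compound treatment 24 h, 37°C, 5% CO2 | detection = Anti-beta-catenin immunofluorescence on PFA-fixed, Triton-permeabilized cells, DAPI nuclei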
KLF5 confirm = KLF5 expression inhibitors, confirmation, DLD-1 cells, luminescence | shares compounds with KLF5 inh | DLD-1 KLF5 promoter firefly luciferase reporter | inhibition, % at 4 µM | 79% of 610 active | AID 1834, 2009;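 active = inhibition above a set limit taken from the earlier primary screen, cut at about 63% in these data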;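 also: 0% = DMSO wells and 100% = LY294002 at 200 µM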
IEC-6 tox-2 = cytotoxicity in rat IEC-6 cells, cytotoxicity control for KLF5 inhibitor project, cell-based, luminescence, triplicate. inhibition, % at 4 µM. IEC-6 rat intestinal cells, viability luminescence. shares compounds with KLF5 inh. 56% of 610 active; in the data active = inhibition above about 23%;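 also: cells exposed to compounds for 48 hours before viability read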
IEC-6 cytotox cf = cytotoxic compounds in IEC-6 epithelial cells, confirmation, cytotoxicity control, cell-based, luminescence; shares compounds with IEC-6 tox-1; IEC-6 rat intestinal epithelial viability; inhibition, % at 5 µM; 63% of 1,900 active; AID 1907, 2009;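 also: 0% = vehicle and 100% = reference cytotoxic drug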
Active calls of the source: *; i = inactive; / = no result given. Rule as the data show it, unless noted: active = inhibition above about 22%; inactive = the rest.

SMILES | IEC-6 tox-1 | Ba/F3 V617F tox | KLF5 inh | MT stabilizer | BaF3 tox | bCat nuc transl | KLF5 confirm | IEC-6 tox-2 | IEC-6 cytotox cf
O=C(Nc1cccc(C(=O)O)c1)Nc1ccc2c(c1)OCO2 | 1.9 | / | 95.5* | / | / | / | 89.0* | 5.1 | /
Cc1ccc(N2C(=O)c3cccc4c(N)ccc(c34)C2=O)c2cccnc12 | 86.5* | 92.3* | 63.2* | / | 85.4* | 66.8* | 90.4* | 72.3* | 73.9*
O=C(Nc1nc2ccccc2[nH]1)c1ccccc1F | 43.4* | 49.5* | 75.8* | 3.1 | 46.1* | -2.1 | 74.6* | 46.3* | 56.8*
COc1ccc(C(NC(=O)C(C)C)c2ccc3cccnc3c2O)cc1 (configuration not stated) | 22.3* | 74.1* | 85.1* | / | 53.8* | 0.0 | 87.4* | 52.0* | 65.9*
CCOC(=O)C1=C(N)n2c(s/c(=C\c3ccncc3)c2=O)=C(C(=O)OCC)C1c1ccncc1 (configuration not stated) | 3.7 | -1.3 | -0.9 | 2.2 | 10.2 | 1.7 | / | / | /
CN1Cc2cc(C(=O)c3cc(Cl)cc(CSc4ncccn4)c3O)cnc2NC1=O | 72.9* | 70.8* | 75.2* | 20.1* | 74.8* | 67.1* | 84.9* | 59.2* | 66.2*
CC(=O)NC(c1ccc(C)cc1)c1cc(Cl)c2cccnc2c1O (configuration not stated) | 93.5* | / | 64.3* | / | / | / | 83.4* | 69.1* | 69.0*
Cn1c(=O)c2c(nc(NCCc3ccccc3)n2Cc2ccc(F)cc2)n(C)c1=O | 10.5 | -2.4 | -11.5 | 3.1 | 3.6 | 0.2 | / | / | /
C#CCOc1ccc(C2C3=C(COC3=O)Nc3cc4c(cc32)OCO4)cc1OC (configuration not stated) | 94.9* | 94.0* | 78.9* | 1.6 | 95.1* | 61.0* | 88.1* | 82.7* | 84.4*
C/C(Cl)=C\C[N+](C)(C)CC(=O)OCCc1ccccc1 | -6.8 | -0.4 | -31.7 | / | -2.8 | -0.6 | / | / | /
CCCC(=O)NC(c1ccc(C(C)C)cc1)c1ccc2cccnc2c1O (configuration not stated) | 24.3* | / | 69.4* | / | / | / | 84.4* | 71.4* | 72.6*
CCOC(=O)c1[nH]c(C)c(C(=O)N2CCc3ccccc32)c1C | 92.2* | 80.6* | 77.0* | 28.5* | 84.9* | 83.1* | 79.5* | 62.5* | 55.0*
COc1cc(C(=O)N/N=C/c2sccc2C)cc(OC)c1OC | 88.6* | 80.4* | 70.2* | 12.3* | 84.5* | 84.6* | 85.8* | 63.0* | 65.1*
CC(=O)c1nn(-c2ccc(Br)cc2)cc1C(=O)c1ccccc1 | 2.2 | 2.2 | -2.6 | 2.7 | 6.7 | 1.6 | / | / | /
NC(=O)c1ccc(NC(=O)CSc2nnc(-c3cccnc3)n2Cc2ccco2)cc1 | -8.2 | / | -10.8 | / | / | / | / | / | /
CC(C)n1c(SCC(=O)N2CCN(C)CC2)nc2c1c(=O)n(C)c(=O)n2C | 6.9 | / | -2.8 | / | / | / | / | / | /
Cc1cc(=O)n(C(C)(C)C)c(=O)n1Cc1ccccc1 | -6.0 | / | -34.6 | / | / | / | / | / | /
Cc1[nH]n2c(=O)cc(C(C)C)nc2c1-c1ccccc1 | 0.0 | -2.1 | -23.0 | 1.0 | 6.5 | -3.6 | / | / | /
COc1ccccc1NS(=O)(=O)c1cc(-c2cnc(C3CC3)o2)ccc1C | 19.7 | / | 23.7 | / | / | / | / | / | /
Cn1nccc1C(=O)OCC(=O)Nc1ccccc1Cl | -3.8 | / | -3.8 | / | / | / | / | / | /
FC(F)(F)c1cnc(/C=C/Nc2ccccc2Cl)c(Cl)c1 | 4.0 | 1.6 | -29.0 | 3.3 | 2.2 | / | / | / | /
COc1ccc(S(=O)(=O)NCc2ccccn2)cc1NC(=O)c1ccccc1F | 75.9* | / | 63.8* | / | / | / | 80.8* | 53.3* | 52.1*
CC(C)CN(C(=O)CN(C)C(=O)Cc1ccccc1Cl)c1c(N)n(CC(C)C)c(=O)[nH]c1=O | -0.2 | / | -14.2 | / | / | / | / | / | /
CCC(C)[C@H](NC(=O)N1CCn2c1nc1ccccc12)C(=O)NCc1ccccc1 (some centres not stated) | 3.9 | / | 6.3 | / | / | / | / | / | /
COc1cc(C(=O)N/N=C/C2CC=CCC2)cc(OC)c1OC (configuration not stated) | 89.8* | 83.0* | 64.3* | 3.6 | 79.3* | -1.4 | -13.3 | -5.8 | -0.3
SMILES | IEC-6 tox-1 | Ba/F3 V617F tox | KLF5 inh | MT stabilizer | BaF3 tox | bCat nuc transl | KLF5 confirm | IEC-6 tox-2 | IEC-6 cytotox cf
COc1ccc(-c2nn(-c3ccccc3)cc2/C=N/NC(N)=S)cc1OC | 72.0* | 82.1* | 69.5* | 27.4* | 82.5* | / | 71.1* | 59.4* | 61.7*
O=C(N/N=C/c1cc(Br)cc(Br)c1O)c1ccncc1 | 24.0* | 4.1 | 77.5* | 1.9 | -5.1 | -1.3 | 87.9* | 40.1* | 13.9
CC(C)(C)C(=O)Nc1cc2c3c(c1)CCC(=O)N3CCC2 | 7.1 | / | 2.9 | / | / | / | / | / | /
O=C1OCC2=C1C(c1ccc(F)cc1)c1cc3c(cc1N2)OCCO3 (configuration not stated) | 94.7* | 95.7* | 98.4* | 11.6 | 95.7* | 77.9* | 91.8* | 84.1* | 86.1*
COC(=O)c1sc(N)c(C(=O)OC)c1COC(=O)c1c(C)noc1C | 66.5* | 71.0* | 68.1* | 55.8* | 72.9* | 24.2 | 42.0 | 35.0* | 41.7*
Brc1ccc(C2=Nn3c(nnc3-c3n[nH]c4c3CCC4)SC2)cc1 | 77.4* | 75.0* | 67.5* | 34.0* | 80.5* | 146.3* | 67.4* | 62.8* | 58.8*
COc1ccc(C2C(C#N)=C(N)Oc3cc(O)ccc32)cc1OC (configuration not stated) | -0.9 | -2.5 | 7.3 | 6.9 | 3.3 | -1.5 | / | / | /
Cc1ccc(C(c2nnnn2CC2CCCO2)N2CCN(c3cccc(C)c3C)CC2)cc1 (configuration not stated) | -2.0 | -0.8 | -46.7 | 6.6 | 3.3 | -4.3 | / | / | /
COc1cccc(NC(=O)Nc2cccc(C(=O)O)c2)c1 | -4.0 | -1.9 | 75.5* | 2.5 | 0.8 | -2.7 | 65.0* | -2.4 | /
Cc1c(NC(=O)CC(=O)Nc2c(C)n(C)n(-c3ccccc3)c2=O)c(=O)n(-c2ccccc2)n1C | 1.9 | -1.8 | 14.7 | 4.7 | 3.9 | 0.6 | / | / | /
CCCC(=O)NC(c1ccc(N(C)C)cc1)c1ccc2cccnc2c1O (configuration not stated) | 63.1* | / | 81.6* | / | / | / | 88.5* | 75.8* | 81.0*
Cn1c(-c2ccccc2)cnc1NCc1cc2c(cc1[N+](=O)[O-])OCO2 | 0.1 | -4.1 | 6.4 | 4.7 | 4.3 | / | / | / | /
CCCCCCCCCn1c2c(c(=N)c3c1CCC3)CCCC2 | 63.9* | 101.8* | 75.6* | 26.1* | 92.7* | 7.2 | 114.2* | 41.6* | 55.3*

Assay outcomes deposited in PubChem by several laboratories.
